Screens as filed in PubChem.
Phagocytosis inh – inhibitors of macrophage phagocytosis, primary screen, imaging, J774A.1 cells, IgG beads. J774A.1 macrophage IgG-bead phagocytosis. inhibition, % at 5 µM. hit rate 0.07% among 110,000. AID 1029, 2008;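 active = inhibition above the mean of the plate negative controls plus 5 SD, cut at about 13% in these data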;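 note: phagocytic index as fraction of beads internalized from green versus red external bead signal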
Yeast lifespan up – compounds extending yeast replicative lifespan, primary screen, S. cerevisiae, OD615 | inhibition of the nicotinamide effect, % at 10 µM | AID 775, 2007 | hit rate 0.68% among 130,000 | S. cerevisiae growth with nicotinamide; deaD strain in restrictive glucose medium;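 active = inhibition above a set limit, placed 3 SD over the median of all compounds, cut at about 26% in these data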
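Material: Modified budding yeast, DeaD strain | Medium: Restrictive glucose medium | Probe or stimulus: 1.5 mM nicotinamide | Dosing: Single dose 10 µM compound, 0.25% DMSO | Times: 48 h at 30 °C | Technique: OD615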
Measles CPE – compounds protecting cells from measles virus cytopathic effect, primary screen, measles RdRp inhibitor project, single point, MLSMR library, absorbance; Measles virus-infected cells, CPE protection; protection (pct of control), % at 4 µM; hit rate 1.5% among 140,000; in the data active = protection mostly above about 24%, no sharp cut-off; inactive = mostly below about 26%
Yeast growth inh – growth inhibitors of yeast BB579 in restrictive medium, primary screen, yeast lifespan-shortening project, S. cerevisiae; OD615, 48 h; inhibition, % at 10 µM; hit rate 0.51% among 140,000; AID 804, 2007;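 active = inhibition above a set limit, 3 SD over the mean compound inhibition, cut at about 44% in these data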
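Detection: OD615 turbidity measurement; Material: Saccharomyces cerevisiae DeaD strain BB579, replicative lifespan model yeast; Timing: 48 h exposure, 30 °C; Doses: single 10 µM dose; Medium: CSMM-D restrictive synthetic medium containing dextrose (glucose); Controls: amphotericin B at 10 µg/mL as positive control.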
RAM inhibit – inhibitors of the yeast RAM network, primary screen, dse1pr::URA3 reporter, 5-FOA selection | S. cerevisiae dse1pr::URA3 reporter, 5-FOA growth OD615, 2 d; analog-sensitive cbk1-as2 kinase mutant strain | inhibition, % at 50 µM | hit rate 1.8% among 190,000 | AID 868, 2007;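 active = inhibition above a set limit, 3 SD over mean compound inhibition, cut at about 8.4% in these data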;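 note: inhibition rescues growth on 5-FOA so higher OD means more RAM inhibition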
Numbers stand for hits; i = inactive; nt = no result given. An excerpt weighted towards active compounds, which were near 3.6% of everything screened.

SMILES	Phagocytosis inh	Yeast lifespan up	Measles CPE	Yeast growth inh	RAM inhibit
CC1(CCc2ccccc2)NC(=S)N(c2ccc(Cl)cc2)N1 (stereo not given)	i	i	i	97	i
FC(F)(F)c1cc(-c2ccccc2)nc2nc(N3CCOCC3)sc12	nt	nt	nt	nt	i
CCC(C)OC(=O)C1C(c2ccccc2)C(C(=O)O)C1c1ccccc1 (stereo not given)	i	37	i	i	i
CCCC[C@@H]1C[C@H]1[C@@H](NC(=O)c1ccco1)c1ccc(Cl)cc1	nt	i	i	i	i
COc1cc(CC(NC(C)=O)C(=O)NC2CCN(c3c4c(nc5ncnn35)CCC4)CC2)cc(OC)c1 (stereo not given)	nt	nt	nt	nt	i
COc1cc(/C=C2/S/C(=N/S(=O)(=O)c3ccccc3)NC2=O)c([N+](=O)[O-])cc1OC	i	i	i	i	9.4
CC(=O)c1ccc(NC(=O)c2ccc(S(=O)(=O)N3CCCC3)cc2)cc1	i	i	i	i	i
CCOc1ccc(-c2[nH]ncc2Oc2ccccc2OC)c(O)c1	i	i	i	i	i
C=CCc1c(C)[nH]c(=O)[nH]c1=O	nt	nt	nt	nt	i
COc1ccccc1NC(=O)Cn1cnc2sc(C(=O)NCc3ccco3)c(C)c2c1=O	i	i	i	i	9.4
CCOc1ccc(C(=O)Nc2ccc(Cl)cn2)cc1Cl	nt	i	i	i	8.7
On1nnc2ccc3ccccc3c21	i	i	i	i	i
CC(C)CNC(=O)C1CCCN(C(=O)NCc2ccccc2)C1 (stereo not given)	nt	nt	nt	nt	i
CC1(C)CC(=O)C2=C(C1)NC(=O)CC2c1cccc(F)c1 (stereo not given)	nt	i	43	i	i
CC(=O)Nc1cccc(NC=C(C#N)C#N)c1	nt	nt	nt	nt	i
O=C(Nc1ccc2nc(-c3ccccc3)[nH]c2c1)c1ccco1	i	i	i	i	i
O=c1c(Cl)c(Nc2cccc(Cl)c2)cnn1-c1nc2ccccc2s1	i	i	i	i	i
Cc1ccc(N2C(=O)Nc3ccc(Br)cc3C2(O)C(=O)NCCCN(C)C)cc1C (stereo not given)	i	i	50.0	i	i
O=C(CSc1ccc([N+](=O)[O-])cc1)Nc1cccc(S(=O)(=O)Nc2ccccc2F)c1	nt	nt	nt	nt	9.2
CC(O)c1nc2ccccc2n1CCOc1ccccc1 (stereo not given)	nt	nt	37.9	i	i
Cc1ccc(S(=O)(=O)N(C)CC(=O)OCC(=O)N2CCN(c3ccccc3)CC2)cc1	i	i	i	i	8.7
COc1ccc(CCNC(=O)CCn2c(=O)[nH]c3cc(OC)c(OC)cc3c2=O)cc1OC	nt	i	i	i	i
Cn1cnnc1SCC(=O)Nc1ccccc1	nt	i	i	i	i
OCc1nc2ccccc2n1CC(O)COc1ccccc1 (stereo not given)	i	i	29.2	i	i
COc1ccc(NC(=O)Nc2c(C)n(C)n(-c3ccccc3)c2=O)cc1	i	i	i	i	i
SMILES	Phagocytosis inh	Yeast lifespan up	Measles CPE	Yeast growth inh	RAM inhibit
Cn1c2ccccc2c(=O)c2c(=O)n(C3CCCCCC3)c(C3CCCCC3)nc21	i	26	i	i	i
Cc1ccc(C(=O)C2C(=O)c3ccccc3C2=O)cc1	nt	69	i	i	i
CCCOc1ccc(CC(CC(=O)O)(C(=O)O)C(=O)O)cc1	i	i	46	i	i
COc1ccc(-c2noc(CSc3nnc(Cc4ccccc4)n3-c3ccc(Cl)cc3)n2)cc1	i	i	i	i	10
Cn1nc(C(F)(F)F)c(/C=N/OCc2c(Cl)cccc2Cl)c1Cl	nt	i	i	i	i
CCOC(=O)c1c(-c2ccccc2)csc1/N=C/C1C(=O)CCCC1=O	i	i	53.0	i	i
CCNC(=S)N1CCCC(C(N)=O)C1 (stereo not given)	nt	nt	nt	nt	i
CC1=C(C(=O)OCCc2ccccc2)C(c2ccsc2)NC(=O)N1C (stereo not given)	i	i	i	i	i
Cc1cc(C(=O)Nc2ccc(S(=O)(=O)N3CCCC3)cc2)cs1	i	i	53	i	i
Cc1cc2oc(=O)cc(CN3CCN(S(=O)(=O)c4cccs4)CC3)c2cc1C	i	i	i	i	i
CCCCNC(=O)CSc1nc2ccccc2c(=O)n1CCNC(C)=O	nt	i	i	i	i
CC(=O)NCCn1c(SCC(=O)NCC2CCCO2)nc2ccccc2c1=O (stereo not given)	nt	i	52	i	i
COc1ccc(S(=O)(=O)Nc2ccc(NC(C)=O)cc2)cc1	nt	i	i	i	i
Cc1c(NC(=O)c2c(F)cccc2F)c(=O)n(-c2ccccc2)n1C	i	i	i	i	i
COc1ccccc1C(=O)Nc1sc(C(=O)N2CCCC2)c(C)c1C#N	nt	nt	nt	nt	8.5
